Legend:
[1] = molecular target: T1, Secreted chorismate mutase (Mycobacterium tuberculosis) (UniProt P9WIB9); assay: Inhibition of Mycobacterium tuberculosis chorismate mutase expressed in Escherichia coli BL21 assessed as conversion of chorismate to prephenate at 50 uM after 5 mins by Spectrophotometry
T1 sequence (whole entry): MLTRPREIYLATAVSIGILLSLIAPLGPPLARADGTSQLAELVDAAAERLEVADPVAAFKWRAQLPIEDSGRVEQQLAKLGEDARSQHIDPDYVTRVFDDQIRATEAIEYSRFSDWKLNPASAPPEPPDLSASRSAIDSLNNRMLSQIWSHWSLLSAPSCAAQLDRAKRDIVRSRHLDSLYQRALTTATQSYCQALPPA
Method in brief: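 MtCM purified by Ni-NTA from BL21(DE3) carrying pET22b/MtCM; 180 pmol started on 4 mM chorismate (Tris-HCl pH 7.5, EDTA, BSA, β-mercaptoethanol) with effector at 50 μM, 37 °C, 5 min, quenched with 1 N HCl. Absorbance at 274 nm, corrected for compound and no-enzyme blanks; % inhibition = 100 − residual activity.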

[2] = molecular target: T1, Secreted chorismate mutase (Mycobacterium tuberculosis); assay: (§1) Inhibition of Mycobacterium tuberculosis chorismate mutase expressed in Escherichia coli BL21 assessed as conversion of chorismate to prephenate after 5 mins by Spectrophotometry
[3] = molecular target: T2, Secreted chorismate mutase (Mycobacterium tuberculosis, UniProt P9WIB9); assay: as §1
T2 sequence (P9WIB9 whole entry): T1 sequence (whole entry)

Row | Structure (SMILES) | inhibition [1] [%] | inhibition [2] | IC50 [3] [µM]
1 | COc1ccc2c(-c3nc4ccccc4nc3Cl)c[nH]c2c1 | 42 |  | 
2 | COc1ccc2[nH]cc(-c3nc4ccccc4nc3Cl)c2c1 | 36 |  | 
3 | Oc1ccc(-c2nc3ccccc3nc2-c2c[nH]c3ccc(Br)cc23)c(O)c1 | 21 |  | 
4 | COc1ccc2c(-c3nc4ccccc4nc3-c3c[nH]c4ccccc34)c[nH]c2c1 | 45 |  | 
5 | Fc1cc2[nH]cc(-c3nc4ccccc4nc3-c3c[nH]c4ccc(Br)cc34)c2cc1F | 27 |  | 
6 | Fc1cc2[nH]cc(-c3nc4ccccc4nc3Cl)c2cc1F | 64 | Dose-dependent effect | 19.7
7 | Oc1ccc(-c2nc3ccccc3nc2Cl)c2ccccc12 | 35 |  | 
8 | Oc1ccc2ccccc2c1-c1nc2ccccc2nc1-c1c[nH]c2ccc(Br)cc12 | 35 |  | 
9 | Oc1ccc(-c2nc3ccccc3nc2Cl)c(O)c1 | 31 |  | 
10 | Brc1ccc2[nH]cc(-c3nc4ccccc4nc3-c3c[nH]c4ccccc34)c2c1 | 31 |  | 

Source: ChEMBL document CHEMBL1944518, “AlCl3 induced (hetero)arylation of 2,3-dichloroquinoxaline: a one-pot synthesis of mono/disubstituted quinoxalines as potential antitubercular agents” (Bioorg Med Chem, 2012)
